Laboratory results taken from ChEMBL document CHEMBL1123481, “Structure-activity relationships of (arylalkyl)imidazole anticonvulsants: comparison of the (fluorenylalkyl)imidazoles with nafimidone and denzimol” (J Med Chem, 1986).
Activity calls are given as the source filed them. No cut-off for these calls is given here.

Legend:
[1] = target: T1, GABA-A receptor; anion channel (Rattus norvegicus) (UniProt O09028+P15431+P18506+P18508+P19969+P20236+P23574+P23576+P28471+P28473+P30191+P62813+P63079+P63138+Q91ZM7+Q9ES14); test: In vitro displacement of [3H]flunitrazepam binding to cortical membranes at 5e-5M concentration
In short: (§1)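 Rat cortical membranes (180 μg protein) were incubated with 2 nM [3H]flunitrazepam in 50 mM Tris-HCl pH 7.4 for 40 min at 4 °C, with test compound at 5×10^-5 M, in triplicate. Samples were filtered and washed three times with ice-cold buffer. Nonspecific binding was defined with 3 μM diazepam. Results are given as % of control, mean ± SEM.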

[2] = test system: Mus musculus; test: Effective dose in mice by pentylenetetrazole assay (administered subcutaneously); assay type: functional; settings: sc
In short: (§2)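 Test compound was given orally to mice. At its previously determined time of peak effect, pentylenetetrazole (110 mg/kg in water, 10 mL/kg) was injected sc into the neck skin fold. Mice were watched for 15 min for presence or absence of a clonic seizure. Where protection was bell-shaped, the value is the dose giving maximum protection.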

[3] = target: T1, GABA-A receptor; anion channel (Rattus norvegicus); test: In vivo displacement of [3H]flunitrazepam binding to rat cortical membranes after 20 mg/kg ip dose; assay type: organism-based; design: dose 20 mg/kg; settings: Membrane, at 20 mg/kg
In short: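 Male Sprague-Dawley rats (100 g; five per group) received saline or compound at 20 mg/kg ip. After 30 min, [3H]flunitrazepam (100 μCi/kg) was given iv via the tail vein. Rats were killed 20 min later. Cortex was homogenized in 50 mM Tris-HCl pH 7.4, and the particulate fraction was filtered and rinsed. Results are given as % of saline control, mean ± SEM.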

[4] = species: Mus musculus; test: Compound was tested for time to peak anticonvulsant effect (TPE); assay type: functional
In short: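 Time to peak effect after oral dosing in 5% acacia/water was estimated by testing mice at 0.5, 1, 2, 3 and 4 h posttreatment in the MES and horizontal screen tests.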

[5] = test system: Mus musculus; test: Effective dose in mice by horizontal screen assay (administered orally); assay type: functional; settings: po
In short: (§3)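 Fasted, pre-trained male CF1 mice (20–25 g) were dosed orally across a range of doses, given as a suspension in 5% acacia/water. Each mouse was placed on a 13 cm square wire screen, and the screen was rotated 180°. The score was return to the top within 1 min. Time of peak effect was scanned at 0.5–4 h. Each compound was then retested at that time with at least 4 doses and 12 mice per dose.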

[6] = target: T1, GABA-A receptor; anion channel (Rattus norvegicus); test: In vitro displacement of [3H]flunitrazepam binding from rat cortical membranes at 50 uM; assay type: cell membranes; settings: Membrane; in short: as §1
[7] = test system: Mus musculus; test: Effective dose in mice by maximal electroshock assay, administered orally; assay type: functional; settings: po
In short: (§4)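 Mice were dosed orally across a range of doses, given in 5% acacia/water. Time of peak effect was found by shocking at 0.5, 1, 2, 3 and 4 h. Corneal electroshock was 40 mA, 0.1 s, ac. Each compound was retested at peak time with at least four doses and 12 mice per dose. The ED50 for prevention of tonic-extensor convulsion was calculated by Litchfield–Wilcoxon; 95% confidence limits are given.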

[8] = test system: Mus musculus; test: Compound was tested for effective dose in mice by horizontal screen assay (administered orally); No effect at highest dose of 100 mg/kg; assay type: functional, organism-based; design: dose 100 mg/kg; in short: as §3
[9] = species: Mus musculus; test: Potentiation of hexobarbital-induced sleeping time in mice; assay type: functional
In short: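 Groups of 10 fasted mice received compound orally at 10 mg/kg in 5% acacia/water (10 mL/kg). At the compound's time of peak effect they were given hexobarbital 100 mg/kg ip, solubilized with stoichiometric NaOH. Sleeping time, measured as loss of righting reflex, was recorded to the nearest minute. Values are mean ± SEM.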

[10] = test system: Mus musculus; test: Effective dose in mice by horizontal screen assay (administered orally); No effect at highest dose of 400 mg/kg; assay type: functional, organism-based; design: dose 400 mg/kg; in short: as §3
[11] = test system: Mus musculus; test: Compound was tested for effective dose in mice by maximal electroshock assay (administered orally); No effect at highest dose of 800 mg/kg; assay type: functional, organism-based; design: dose 800 mg/kg; in short: as §4
[12] = test system: Mus musculus; test: Compound was tested for effective dose in mice by horizontal screen assay (administered orally); No effect at highest dose of 800 mg/kg; assay type: functional, organism-based; design: dose 800 mg/kg; in short: as §3
[13] = test system: Mus musculus; test: Compound was tested for effective dose in mice by pentylenetetrazole assay (administered subcutaneously); No effect at highest dose of 800 mg/kg; assay type: functional, organism-based; design: dose 800 mg/kg; in short: as §2
[14] = test system: Mus musculus; test: Effective dose in mice by pentylenetetrazole assay (administered subcutaneously); No effect at highest dose of 400 mg/kg; assay type: functional, organism-based; design: dose 400 mg/kg; in short: as §2
[15] = test system: Mus musculus; test: Compound was tested for effective dose in mice by maximal electroshock assay (administered per orally); assay type: functional; settings: po; in short: as §4
[16] = test system: Mus musculus; test: Compound was tested for effective dose in mice by maximal electroshock assay (administered orally); No effect at highest dose of 300 mg/kg; assay type: functional, organism-based; design: dose 300 mg/kg; in short: as §4
[17] = test system: Mus musculus; test: Compound was tested for effective dose in mice by horizontal screen assay (administered orally); No effect at highest dose of 300 mg/kg; assay type: functional, organism-based; design: dose 300 mg/kg; in short: as §3
[18] = target: Gamma-aminobutyric acid receptor subunit gamma-1 (Rattus norvegicus) (UniProt P23574); test: In vitro displacement of [3H]flunitrazepam binding to rat cortical membranes at 50 uM (No effect); assay type: cell membranes; settings: Membrane; in short: as §1
[19] = test system: Mus musculus; test: Compound was tested for effective dose in mice by horizontal screen assay (administered orally); No effect at highest dose of 200 mg/kg; assay type: functional, organism-based; design: dose 200 mg/kg; in short: as §3
[20] = test system: Mus musculus; test: Compound was tested for effective dose in mice by pentylenetetrazole assay (administered subcutaneously); No effect at highest dose of 200 mg/kg; assay type: functional, organism-based; design: dose 200 mg/kg; in short: as §2
[21] = test system: Mus musculus; test: Effective dose in mice by horizontal screen assay (administered orally); No effect at highest dose of 200 mg/kg
[22] = test system: Mus musculus; test: Effective dose in mice by pentylenetetrazole assay (administered subcutaneously); No effect at highest dose of 200 mg/kg

Sequence of Gamma-aminobutyric acid receptor subunit gamma-1 (Rattus norvegicus) (P23574 whole entry): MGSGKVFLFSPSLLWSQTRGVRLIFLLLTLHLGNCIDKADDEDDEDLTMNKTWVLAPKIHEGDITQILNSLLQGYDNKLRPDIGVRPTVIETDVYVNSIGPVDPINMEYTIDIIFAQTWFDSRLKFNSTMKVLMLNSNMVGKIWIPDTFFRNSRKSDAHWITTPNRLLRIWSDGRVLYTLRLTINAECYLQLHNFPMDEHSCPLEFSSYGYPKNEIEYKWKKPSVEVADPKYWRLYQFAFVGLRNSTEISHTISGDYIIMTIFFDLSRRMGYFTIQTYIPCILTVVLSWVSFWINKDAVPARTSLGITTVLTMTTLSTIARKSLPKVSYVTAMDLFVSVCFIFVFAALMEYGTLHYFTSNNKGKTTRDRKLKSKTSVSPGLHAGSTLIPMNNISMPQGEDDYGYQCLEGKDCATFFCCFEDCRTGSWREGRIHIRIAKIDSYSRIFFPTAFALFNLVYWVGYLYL

SMILES	ED50 [2]	TPE [4]	ED50 [5]	ED50 [7]	ED50 [10]	other results
O=C(Cn1ccnc1)c1ccc2ccc3ccccc3c2c1	> 400 mg/kg	1 h	> 400 mg/kg	52 mg/kg		Control [1]: 123%; Control [3]: 121%; Binding [6]: 23%
OC(Cn1ccnc1)c1ccc(CCc2ccccc2)cc1 (configuration not stated) [DENZIMOL]		1 h		12 mg/kg		ED50 [8]: No effect; ST [9]: 157.4 min
O=C(Cn1ccnc1)c1cccc2c1Cc1ccccc1-2	> 200 mg/kg	2 h	> 100 mg/kg	19 mg/kg		
O=C(OC(Cn1ccnc1)c1ccc2c(c1)Cc1ccccc1-2)c1ccccc1 (configuration not stated)	> 400 mg/kg	1 h			No effect	
O=C(Cn1cnc(-c2ccccc2)c1)c1ccc2c(c1)Cc1ccccc1-2		2 h				ED50 [11]: No effect; ED50 [12]: No effect; ED50 [13]: No effect
Cc1cn(CC(=O)c2ccc3c(c2)Cc2ccccc2-3)cn1		1 h	> 400 mg/kg			ED50 [14]: No effect
O=C(Cn1ccnc1)c1csc2ccccc12	> 400 mg/kg	1 h		59 mg/kg	No effect	
CC(O)(Cn1ccnc1)c1ccc2c(c1)Cc1ccccc1-2 (configuration not stated)		2 h		10 mg/kg	No effect	ED50 [15]: 10 mg/kg; ST [9]: 146.9 min; ED50 [14]: No effect
O=C(Cn1ccnc1)c1ccc2ccccc2c1 [NAFIMIDONE]	> 400 mg/kg	1 h		56 mg/kg	inactive	Control [1]: 102%; Control [3]: 116%; ST [9]: 59.1 min
c1ccc2c(c1)Cc1cc(CCn3ccnc3)ccc1-2	> 200 mg/kg	2 h	> 100 mg/kg	17.8 mg/kg		
CC1COC(Cn2ccnc2)(c2ccc3c(c2)Cc2ccccc2-3)O1 (configuration not stated)	> 200 mg/kg	2 h	> 400 mg/kg			
c1ccc2cc(CCc3ncc[nH]3)ccc2c1		1 h				ED50 [16]: No effect
CC(C(=O)c1ccc2c(c1)Cc1ccccc1-2)n1ccnc1 (configuration not stated)	260 mg/kg	1.5 h	> 400 mg/kg			ST [9]: 103 min
O=C(Cn1ccnc1)c1cc2ccccc2o1	> 400 mg/kg	1.5 h		30 mg/kg		Control [1]: 99.1%; Control [3]: 142%; ED50 [17]: inactive; Binding [18]: inactive
O=C(CCCn1ccnc1)c1ccc2c(c1)Cc1ccccc1-2		0.5 h		27 mg/kg		ED50 [19]: No effect; ED50 [20]: No effect
CC1(C)COC(Cn2ccnc2)(c2ccc3c(c2)Cc2ccccc2-3)OC1		2 h				ED50 [21]: No effect; ED50 [22]: No effect
CCC(C(=O)c1ccc2c(c1)Cc1ccccc1-2)n1ccnc1 (configuration not stated)	> 400 mg/kg	1 h			No effect	
O=C(Cn1ccnc1)c1ccc2c(c1)-c1ccccc1CC2	> 400 mg/kg	1 h		71 mg/kg	No effect	
O=C(CCn1ccnc1)c1ccc2c(c1)Cc1ccccc1-2	> 100 mg/kg	1 h	> 200 mg/kg			
c1ccc2c(c1)Cc1cc(C3(Cn4ccnc4)OCCCO3)ccc1-2		1 h	> 400 mg/kg			ED50 [14]: No effect
